Data set [1] is described as follows: Selectivity index, ratio of CC50 for […] OR6 cells to ED50 for HCV. The method in brief:
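SI was calculated as CC₅₀ (WST-1 viability of OR6 cells, 72 h) divided by EC₅₀ (HCV replicon Renilla luciferase inhibition, 72 h).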

Data set [2] has as its target T1, Peroxisome proliferator-activated receptor delta (Homo sapiens) (UniProt Q03181).
T1 sequence (whole entry): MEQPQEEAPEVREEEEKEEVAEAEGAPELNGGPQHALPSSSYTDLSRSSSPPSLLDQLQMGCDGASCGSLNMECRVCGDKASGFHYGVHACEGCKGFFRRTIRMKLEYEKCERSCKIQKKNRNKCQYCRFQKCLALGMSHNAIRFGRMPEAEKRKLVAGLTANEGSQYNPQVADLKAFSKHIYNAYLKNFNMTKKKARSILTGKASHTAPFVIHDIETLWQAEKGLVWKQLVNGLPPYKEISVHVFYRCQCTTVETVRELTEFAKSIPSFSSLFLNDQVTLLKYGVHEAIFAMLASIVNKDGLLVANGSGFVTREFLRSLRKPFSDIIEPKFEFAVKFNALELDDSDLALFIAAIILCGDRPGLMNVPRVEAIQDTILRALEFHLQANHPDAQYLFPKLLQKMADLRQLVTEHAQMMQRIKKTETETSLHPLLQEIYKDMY
The data set can be described thus: Antagonist activity at human PPARdelta assessed as effect on TIPP-703-induced activity at 10 uM. The method in brief:
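Antagonism measured as % inhibition of hPPARδ activity stimulated by a co-added hPPAR pan-agonist held at a fixed level of […].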

The subject of a further data set is Hepatitis C virus. The data set can be described thus: Antiviral activity against HCV infected in […] OR6 cells assessed as inhibition of viral RNA replication after 72 hrs by luciferase reporter gene assay. The format is functional, Hepacivirus hominis. The conditions noted are these: for EC50: OR6, 72 h, read-out: ED50 (the source's name). The method in brief:
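OR6 cells carry genome-length HCV RNA with a Renilla luciferase reporter. Cells were plated at 2 × 10⁴ per well, at least in triplicate, and cultured 24 h. They were then exposed to compound for 72 h, lysed in Renilla lysis reagent, and luciferase activity was read. The top test concentration was set from prior WST-1 viability at about 80% relative activity.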

Data set [3] can be described thus: Cytotoxicity against […] OR6 cells after 72 hrs by WST1 assay. The format is cell-based. The method in brief:
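OR6 cells were seeded at 1 × 10³ per well in triplicate and treated at three or four concentrations for 72 h. Viability was read by WST-1 proliferation assay, and CC₅₀ was determined.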
On the technique in general: Formazan colour is commonly taken as a measure of viable cells.

In data set [4] the target is T2, Peroxisome proliferator-activated receptor alpha (Homo sapiens) (UniProt Q07869).
T2 sequence (whole entry): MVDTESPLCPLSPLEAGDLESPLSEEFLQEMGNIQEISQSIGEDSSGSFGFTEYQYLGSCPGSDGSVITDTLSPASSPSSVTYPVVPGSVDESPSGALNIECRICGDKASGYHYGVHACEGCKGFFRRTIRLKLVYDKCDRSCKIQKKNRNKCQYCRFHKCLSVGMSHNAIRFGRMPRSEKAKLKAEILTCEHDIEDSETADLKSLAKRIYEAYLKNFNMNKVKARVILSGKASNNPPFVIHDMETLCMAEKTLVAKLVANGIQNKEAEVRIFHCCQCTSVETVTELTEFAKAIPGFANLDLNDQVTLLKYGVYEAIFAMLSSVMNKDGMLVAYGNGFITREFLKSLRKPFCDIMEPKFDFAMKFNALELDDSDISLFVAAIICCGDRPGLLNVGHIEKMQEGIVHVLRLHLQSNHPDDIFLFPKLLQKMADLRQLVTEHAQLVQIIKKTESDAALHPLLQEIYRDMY
The data set can be described thus: Antagonist activity at human PPARalpha assessed as effect on TIPP-703-induced activity at 10 uM. The method in brief: (§1)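 Antagonism was measured against stimulation by the hPPAR-pan agonist, with test compound co-applied and the result expressed as % inhibition.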

For data set [5], the target named is T3, Peroxisome proliferator-activated receptor delta (Homo sapiens, UniProt Q03181).
T3 sequence (Q03181 whole entry): T1 sequence (whole entry)
The data set can be described thus: Antagonist activity at human PPARdelta assessed as effect on TIPP-703-induced activity. The method in brief:
as §1

For a further data set, the species on record is Homo sapiens. Put plainly: Selectivity ratio of human PPARdelta to human PPARalpha.

One may read the inhibition as the change of the read-out against control, counted positive when it falls. In general, CC50 refers to the concentration that lowers cell viability or growth by half. The IC50 is the concentration at which inhibition is half-maximal.

The structures appear in SMILES notation. Activity calls are given as the source filed them. No cut-off for these calls is given here.

As for `NC(=O)c1ncn([C@@H]2O[C@H](CO)[C@@H](O)[C@H]2O)n1` [RIBAVIRIN], the “Selectivity Index” value in data set [1] is 18. Moreover, the inhibition entry in data set [2] is “inactive”. The EC50 in the data set with Hepatitis C virus was found to be 5.6 µM. For the same molecule, in data set [3], the 50% cytotoxic concentration (CC50) at 72 h turned out to be 100 µM.

As for `CCCCOc1ccc(-c2ccc(C(=O)O)cc2F)cc1CNC(=O)c1ccc(C(F)(F)F)cc1`, the inhibition in data set [4] came out at 25.4%. In data set [1], the “Selectivity Index” value was 2.1. For the same molecule, the EC50 with Hepatitis C virus stood at 3.9 µM. Moreover, in data set [5] (read-out: IC50), the IC50 turned out to be 0.1 µM. The CC50 at 72 h in data set [3] was 8.1 µM.

Regarding `O=C(Nc1ccncc1)c1cc([N+](=O)[O-])ccc1Cl`, in data set [4], the inhibition was 31.8%. Moreover, the “Selectivity Index” value in data set [1] came to 0.55. The EC50 with Hepatitis C virus came to 4.9 µM. For the same molecule, in data set [5] (read-out: IC50), the half-maximal inhibitory concentration (IC50) was above 10 µM. The molecule also returned a cytotoxic concentration (CC50) at 72 h in data set [3] of 2.7 µM.

On to `CCCCOc1ccc(-c2ccc(C(=O)O)nc2)cc1CNC(=O)c1ccc(C(F)(F)F)cc1`, for which the ED50 entry in the data set with Hepatitis C virus (Hepacivirus hominis) was “inactive”. In data set [5], the IC50 entry is listed as “Not Active”.

Take `CCCCOc1ccc(-c2ccc(C(=O)O)cc2C)cc1CNC(=O)c1ccc(C(F)(F)F)cc1`: the inhibition in data set [4] was 12.6%; in the data set with Hepatitis C virus (Hepacivirus hominis) it was “Dose-dependent effect”. In addition, in data set [1], the Selectivity Index amounted to 11. In addition, the Selectivity ratio in the data set listed under Homo sapiens came to 1000. Further, in the data set on Hepatitis C virus, the EC50 was determined as 0.22 µM. Besides, in data set [5] (read-out: IC50), the concentration for half-maximal inhibition (IC50) was determined as 0.019 µM. This molecule yielded a CC50 at 72 h in data set [3] of 2.5 µM.

In the case of `CCCCOc1ccc(-c2ccc(C)c(C(=O)O)c2)cc1CNC(=O)c1ccc(C(F)(F)F)cc1`, in the data set on Hepatitis C virus (Hepacivirus hominis), the ED50 result was “inactive”. The half-maximal inhibitory concentration (IC50) result in data set [5] was “Not Active”.

Turning to `CCOc1ccc(-c2ccc(C(=O)O)cc2C)cc1CNC(=O)c1ccc(C(F)(F)F)cc1F`, in data set [4], the inhibition stood at 49.5%. Further, the “Selectivity Index” value in data set [1] is 10. The EC50 in the data set with Hepatitis C virus is 0.39 µM. In addition, the IC50 in data set [5] (read-out: IC50) turned out to be 0.028 µM. In data set [3], this molecule registered a 50% cytotoxic concentration (CC50) at 72 h of 3.9 µM.

Take `CCCOc1ccc(-c2ccc(C(=O)O)cc2C)cc1CNC(=O)c1ccc(C(F)(F)F)cc1F`: the inhibition in data set [4] amounted to 49.5%. In addition, in data set [1], the “Selectivity Index” value came out at 11. Moreover, in the data set with Hepatitis C virus, the EC50 is 0.22 µM. Moreover, the IC50 in data set [5] (read-out: IC50) is 0.029 µM. In data set [3], it took 2.2 µM to reach half-maximal cytotoxicity (CC50 at 72 h).

`COC(=O)c1sccc1S(=O)(=O)Nc1ccc(Nc2ccccc2)cc1OC`: in the data set on Hepatitis C virus (Hepacivirus hominis), the result was inactive.

As for `CCCCOc1ccc(-c2cc(C(=O)O)ccc2C)cc1CNC(=O)c1ccc(C(F)(F)F)cc1`, the ED50 entry with Hepatitis C virus (Hepacivirus hominis) is “inactive”. The IC50 entry in data set [5] is on record as “Not Active”.

Consider `CCCCOc1ccc(-c2ccc(C(=O)O)cc2Cl)cc1CNC(=O)c1ccc(C(F)(F)F)cc1`, for which the inhibition in data set [4] is 30.7%. Further, in data set [1], the “Selectivity Index” value was found to be 1.8. The EC50 with Hepatitis C virus came to 1.8 µM. Besides, in data set [5] (read-out: IC50), the IC50 came to 0.013 µM. In addition, it took 3.2 µM to reach half-maximal cytotoxicity in data set [3] (CC50 at 72 h).

With `CCCCOc1ccc(-c2ccc(C(=O)O)cn2)cc1CNC(=O)c1ccc(C(F)(F)F)cc1`, the ED50 entry with Hepatitis C virus (Hepacivirus hominis) is “inactive”. Also, in data set [5], the IC50 entry is listed as “Not Active”.

`CCCCOc1ccc(-c2ccc(C(=O)O)o2)cc1CNC(=O)c1ccc(C(F)(F)F)cc1`: the ED50 entry in the data set on Hepatitis C virus (Hepacivirus hominis) was “inactive”. The IC50 result in data set [5] is given as “Not Active”.

On to `CCCCCOc1ccc(-c2ccc(C(=O)O)cc2C)cc1CNC(=O)c1ccc(C(F)(F)F)cc1F`, for which the inhibition in data set [4] turned out to be 23.3%. In addition, in data set [1], the “Selectivity Index” value is recorded as 5. In addition, the EC50 in the data set on Hepatitis C virus worked out at 0.53 µM. In addition, the IC50 in data set [5] (read-out: IC50) was 0.092 µM. The same molecule yielded a CC50 at 72 h in data set [3] of 2.7 µM.

The record behind these values is ChEMBL document CHEMBL2412985, “Peroxisome proliferator-activated receptor delta antagonists inhibit hepatitis C virus RNA replication” (Bioorg Med Chem Lett, 2013).
